# Columns and labels:
# Klebsiella pneumoniae [1] = test: (§1) Compound was tested for inhibition of the gram-negative organism Klebsiella pneumoniae MGH-2; format: functional
# Mus musculus [2] = test: Compound was evaluated for protective dose against the […] UC-76 lethal infection following sc administration in mouse; format: functional; settings: read-out: PD50
# Outline: (§2)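 Acute lethal systemic infection in female Charles River CD-1 mice (18–22 g), challenged intraperitoneally with an estimated 100 median lethal dose in 5% hog gastric mucin. Single doses in a twofold rising series were given with the challenge, sc as aqueous solution or po by gavage in 5% gum acacia. PD50 (mg/kg) was estimated by log probit from survival of eight mice per dose.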
# Enterococcus faecalis [3] = test: (§3) Compound was tested for inhibition of the […] organism Streptococcus faecalis MGH-2; format: functional
# Enterobacter cloacae = test: Compound was tested for inhibition of the gram-negative organism […] HA 2646; format: functional
# Escherichia coli [4] = test: Compound was tested for inhibition of target enzyme DNA gyrase obtained from Escherichia coli H560 cells; format: functional
# Outline: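 Gyrase isolated from E. coli H560 cells. Drug-gyrase-DNA complex denatured, and closed circular DNA converted to linear DNA. Linear DNA resolved by gel electrophoresis and stained with ethidium bromide. Value is the minimum drug concentration (µg/mL) giving linear DNA at an intensity relative to oxolinic acid at 10 µg/mL. Aqueous drug stocks made in 0.1 N NaOH or KOH.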
# Escherichia coli [5] = test: (§4) Compound was tested for inhibition of the gram-negative organism Escherichia coli H560; format: functional
# Mus musculus [6] = test: Compound was evaluated for protective dose against the […] UC-76 lethal infection following po administration in mouse; format: functional; settings: read-out: PD50; outline: as §2
# Pseudomonas aeruginosa [7] = test: (§5) Compound was tested for inhibition of the gram-negative organism Pseudomonas aeruginosa UI-18; format: functional
# Streptococcus pneumoniae = test: Compound was tested for inhibition of the […] organism Streptococcus pneumoniae SV-1; format: functional
# Mus musculus [8] = test: Compound was evaluated for protective dose against Streptococcus pneumoniae SV-1 lethal infection following sc administration; format: functional; settings: read-out: PD50
# Outline: (§6)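 Female Charles River CD-1 mice (18–22 g) were challenged intraperitoneally with an estimated 100 median lethal dose in tryptic soy broth. Single doses, in a twofold rising series, were given at the same time as challenge: subcutaneously as aqueous solution, or orally by gavage in 5% gum acacia. Survival in groups of eight mice per dose gave PD50 (mg/kg) by log probit.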
# Mus musculus [9] = test: Compound was evaluated for protective dose against the Escherichia coli vogel lethal infection following peroral administration in mouse; format: functional; settings: po, read-out: PD50; outline: as §2
# Staphylococcus aureus [10] = test: (§7) Compound was tested for inhibition of the […] organism […] H228.; format: functional
# Mus musculus [11] = test: Compound was evaluated for protective dose against the Escherichia coli vogel lethal infection following sc administration in mouse; format: functional; settings: read-out: PD50; outline: as §2
# Staphylococcus aureus [12] = test: (§8) Compound was tested for inhibition of the […] organism […] UC-76.; format: functional
# Providencia rettgeri [13] = test: (§9) Compound was tested for inhibition of the gram-negative organism Providencia rettgeri H1771; format: functional
# Streptococcus pyogenes [14] = test: (§10) Compound was tested for inhibition of the […] organism Streptococcus pyogenes C203.; format: functional
# Escherichia coli [15] = test: (§11) Compound was tested for inhibition of the gram-negative organism Escherichia coli vogel; format: functional
# Mus musculus [16] = test: Compound was evaluated for protective dose against the Streptococcus pneumoniae SV-1 lethal infection following po administration; format: functional; settings: read-out: PD50; outline: as §6
# Enterococcus faecalis [17] = test: as §3; format: functional; remark: listed apart in the source
# Outline: (§12)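 MICs read in standard microdilution (microtitration) format against a panel of 10 bacterial organisms; values in µg/mL.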
# Providencia rettgeri [18] = test: as §9; format: functional; outline: as §12; remark: listed apart in the source
# Pseudomonas aeruginosa [19] = test: as §5; format: functional; outline: as §12; remark: listed apart in the source
# [20] = target: DNA gyrase (Escherichia coli) (UniProt P0AES6+P0AES4); test: Inhibition of DNA gyrase of Escherichia coli H560 cells
# Outline: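 DNA gyrase purified from Escherichia coli H560 cells. Cleavage assay: drug-gyrase-DNA complex denatured, converting closed circular DNA to linear DNA. Linear DNA resolved by gel electrophoresis and stained with ethidium bromide. Value is the minimum drug concentration (µg/mL) giving linear DNA at an intensity relative to oxolinic acid at 10 µg/mL. Aqueous drug stocks made up in 0.1 N NaOH or KOH.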
# Streptococcus pyogenes [21] = test: as §10; format: functional; outline: as §12; remark: listed apart in the source
# Klebsiella pneumoniae [22] = test: as §1; format: functional; outline: as §12; remark: listed apart in the source
# Staphylococcus aureus [23] = test: as §8; format: functional; outline: as §12; remark: listed apart in the source
# Escherichia coli [24] = test: as §11; format: functional; outline: as §12; remark: listed apart in the source
# Escherichia coli [25] = test: as §4; format: functional; outline: as §12; remark: listed apart in the source
# Staphylococcus aureus [26] = test: as §7; format: functional; outline: as §12; remark: listed apart in the source
SMILES,ED50 (Mus musculus [2]) [mg/kg],MIC (Enterobacter cloacae) [µg/mL],ED50 (Mus musculus [6]) [mg/kg],ED50 (Mus musculus [8]) [mg/kg],ED50 (Mus musculus [9]) [mg/kg],ED50 (Mus musculus [11]) [mg/kg],ED50 (Mus musculus [16]) [mg/kg],MIC (Enterococcus faecalis [17]) [µg/mL],MIC (Providencia rettgeri [18]) [µg/mL],MIC (Pseudomonas aeruginosa [19]) [µg/mL],Min concentration [20] [µg/mL],MIC (Streptococcus pyogenes [21]) [µg/mL],MIC (Klebsiella pneumoniae [22]) [µg/mL],MIC (Staphylococcus aureus [23]) [µg/mL],MIC (Escherichia coli [24]) [µg/mL],MIC (Escherichia coli [25]) [µg/mL],MIC (Staphylococcus aureus [26]) [µg/mL],further results
CCn1cc(C(=O)O)c(=O)c2cc(F)c(N3CCNCC3)cc21 [NORFLOXACIN],15,0.1,23,> 100,4,1,150,–,–,–,–,–,–,–,–,–,–,MIC (Klebsiella pneumoniae [1]): 0.05 µg/mL; MIC (Enterococcus faecalis [3]): 1.6 µg/mL; MIC (Escherichia coli [4]): 1 µg/mL; MIC (Escherichia coli [5]): 0.1 µg/mL; MIC (Pseudomonas aeruginosa [7]): 0.2 µg/mL; MIC (Streptococcus pneumoniae): 1.6 µg/mL; MIC (Staphylococcus aureus [10]): 0.8 µg/mL; MIC (Staphylococcus aureus [12]): 0.05 µg/mL; MIC (Providencia rettgeri [13]): 0.025 µg/mL; MIC (Streptococcus pyogenes [14]): 0.8 µg/mL; MIC (Escherichia coli [15]): 0.025 µg/mL
CC1COc2c(N3CCN(C)CC3)c(F)cc3c(=O)c(C(=O)O)cn1c23 (stereo not drawn) [OFLOXACIN],5,0.1,11,38,2,0.8,68,0.8,0.2,0.4,5,0.8,0.1,0.1,0.1,–,–,–
CCn1cc(C(=O)O)c(=O)c2cc3c(cc21)OCO3 [OXOLINIC ACID],63,0.4,> 100,–,17,9,–,12.5,0.1,6.3,10,> 100,0.2,0.8,0.2,0.2,1.6,–
CCn1cc(C(=O)O)c(=O)c2cc(F)c(N3CCN(C)CC3)cc21 [PEFLOXACIN],3.7,–,9.5,96,2.8,1.6,200,0.8,0.05,0.4,–,0.8,0.05,0.1,0.025,0.1,0.2,–

# From ChEMBL document CHEMBL1123422, “1-Ethyl-7-[3-[(ethylamino)methyl]-1-pyrrolidinyl]-6,8-difluoro-1,4- dihydro-4-oxo-3-quinoline-carboxylic acid. New quinolone antibacterial with potent gram-positive activity” (1986)
